Published values of several laboratories.
Each line is one published result; the experiments were not run side by side.
Target: Serine/threonine-protein kinase MRCK beta (CDC42BPB, Homo sapiens, UniProt Q9Y5S2)

O=C(O)[C@@H]1[C@@H](Cn2nnc3ccccc3c2=O)CC[C@H]1C(=O)c1ccc(OCCC2CCOCC2)cc1 — remaining binding (cell-free assay, competition with immobilised ligand; 1 µM): 96%
O=C(c1ccc(Nc2ncc(Cl)c(-c3cc4ccccc4s3)n2)cc1)N1CCC(N2CCCC2)CC1 — remaining binding (binding, competition with immobilised ligand; 1 µM): 56%
CN(c1nccc(-c2cnn3ncccc23)n1)C1CC1 — remaining binding (binding; 1 µM): 86%
Nc1ncc2c(n1)-c1c([nH]c3ccc(C#CC4CC4)cc13)CCCC2 — remaining binding (binding, competition with immobilised ligand; 1 µM): 93%
C[C@H](NC(=O)c1cnc2n1[C@](C)(Cc1ccc(C#N)cc1)C(=O)N2c1cc(Cl)c(F)c(Cl)c1)C(=O)NC1(c2ccccn2)CC1 — remaining binding (cell-free assay, competition with immobilised ligand; 1 µM): 100%
N[C@H]1CCN(c2nccc(-c3cnn4ncccc34)n2)C1 — remaining binding (binding; 1 µM): 88%
O=C(c1ccc(Nc2nccc(-c3cc4ccccc4s3)n2)cc1)N1CCC(N2CCCC2)CC1 — remaining binding (binding, competition with immobilised ligand; 1 µM): 100%
CCN1CCN(Cc2ccc(C(=O)Nc3ccc(C)c(Oc4ccc5c(c4)CC(=O)N5)c3)cc2C(F)(F)F)CC1 — remaining binding (binding, competition with immobilised ligand; 1 µM): 77%
c1cnn2ncc(-c3ccnc(N4CCC45COC5)n3)c2c1 — remaining binding (binding; 1 µM): 94%
C=CC(=O)N1CCC(C(=O)NCC(=O)N2CCN(c3nc(-c4cnc(N)nc4C(F)F)nc(N4CCOCC4)n3)CC2)CC1 — remaining binding (binding, competition with immobilised ligand; 1 µM): 99%
CC(C)CC(=O)N1CCc2nc(-c3ccc(Br)cc3)nc(N(C)Cc3ccccc3)c2C1 — remaining binding (cell-free assay, competition with immobilised ligand; 0.1 µM): 99%
COc1cnc(Nc2cccc(S(N)(=O)=O)c2)nc1N1CCN(c2ccccc2)CC1 — remaining binding (binding, competition with immobilised ligand; 1 µM): 99%
Cc1cnn2ncc(-c3ccnc(N(C)C)n3)c2c1 — remaining binding (binding; 1 µM): 100%
O=C(Nc1c[nH]nc1C(=O)NC1CCNCC1)c1cc(F)cc(F)c1 — remaining binding (binding, competition with immobilised ligand; 1 µM): 100%
CNC(=O)c1ccc(Nc2ncc(C(F)(F)F)c(NCc3nccnc3N(C)S(C)(=O)=O)n2)cc1 — remaining binding (cell-free assay, competition with immobilised ligand; 0.1 µM): 90%
CN(C)c1nccc(-c2cnn3ncccc23)n1 — remaining binding (binding; 1 µM): 100%
CO[C@@H](C)c1c(Nc2ccc([C@@H](N(C)C(=O)C3CCS(=O)(=O)CC3)C(F)(F)F)cc2)cnc2cc(Cl)nn12 — remaining binding (cell-free assay, competition with immobilised ligand; 1 µM): 89%
O=C(NCCCN1CCOCC1)c1ccc(Nc2nccc(-c3cc4ccccc4s3)n2)cc1 — remaining binding (binding, competition with immobilised ligand; 1 µM): 100%
COc1cnc(Nc2cccc(S(N)(=O)=O)c2)nc1N1CCN(c2ccccc2)C(=O)C1 — remaining binding (binding, competition with immobilised ligand; 1 µM): 100%
COc1ccc2cc(OCC3(C(=O)O)CN(C(=O)c4ccc(F)cc4)C3)ccc2c1 — remaining binding (cell-free assay, competition with immobilised ligand; 1 µM): 100%
C[C@@H](c1ccc(-n2cnc3c(N)ncnc32)cc1)N1CCc2nn(C)c(Cc3ccccc3)c2C1=O — remaining binding (binding, competition with immobilised ligand; 0.1 µM): 89%
